Active and inactive are the calls of the source. The rule behind the calls is not given here.
Experiments:
[1] = Cytotoxicity against human MT2 cells after 4 days by XTT assay; assay type: cell-based
In short: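 XTT assay on MT-2 cells (5 × 10^5/mL mixed with equal volume of compound at graded concentrations). Incubated 4 days, then XTT (1 mg/mL) containing 0.02 µM phenazine methosulphate added. A450 read after 4 h; CC50 calculated as concentration giving 50% cytotoxicity.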

[2] = (§1) Inhibition of HIV-1 gp41-mediated 6-helix bundle formation after 30 mins by sandwich ELISA; parameters: species or system Human immunodeficiency virus 1
In short: (§2)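 Peptide N36 (2 µM) preincubated with compound at graded concentrations, 37 °C, 30 min. C34 (2 µM) then added and incubated a further 30 min at 37 °C. Mixture captured on wells coated with rabbit IgG against gp41 six-helix bundle (10 µg/mL); A450 read. Percent inhibition versus no-compound control; IC50 calculated; triplicate.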

[3] = test system: Human immunodeficiency virus 1; experiment: Antiviral activity against HIV1 3B infected in human MT2 cells assessed as inhibition of p24 antigen production after 4 days by ELISA; assay type: functional, organism-based; details: Human immunodeficiency virus 1, 3B, MT2, 96 h
In short: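 MT-2 cells (1 × 10^4) infected with HIV-1 IIIB at 100 TCID50 in RPMI 1640 with 10% serum (printed "PBS"), compound at graded concentrations overnight. Supernatant then replaced with compound-free medium. Day 4: supernatant lysed in equal volume 5% Triton X-100, p24 quantified by sandwich ELISA against recombinant p24 standard curve. Triplicate; EC50 from percent inhibition.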

[4] = Selectivity index, ratio of CC50 for human MT2 cells to EC50 for HIV1 3B; assay type: toxicity, cell-based; details: read-out: Ratio CC50/EC50
In short: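 Selectivity index calculated as CC50 (XTT, MT-2 cells, 4 days) divided by EC50 (p24 inhibition in HIV-1 IIIB-infected MT-2 cells).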

[5] = test system: Human immunodeficiency virus 1; experiment: Antiviral activity against enfuvirtide-sensitive HIV-1 NL4-3 harboring gp41 (36G)N42S mutation infected in human MT2 cells assessed as inhibition of p24 antigen production after 4 days by ELISA; assay type: functional, organism-based
In short: (§3)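 1 × 10^4 MT-2 cells infected with virus (100 TCID50) in RPMI 1640 with 10% serum, with or without compound at graded concentrations, overnight. Supernatant then replaced with compound-free medium. Day 4 supernatant lysed with 5% Triton X-100. p24 quantified by HIVIG-capture sandwich ELISA with recombinant p24 standard curve, A450. IC50 by CalcuSyn, triplicate, mean ± SD.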

[6] = test system: Human immunodeficiency virus 1; experiment: Antiviral activity against enfuvirtide-resistant HIV-1 NL4-3 harboring gp41 (36G)V38A mutation infected in human MT2 cells assessed as inhibition of p24 antigen production after 4 days by ELISA; assay type: functional, organism-based; in short: as §3
[7] = test system: Human immunodeficiency virus 1; experiment: Antiviral activity against enfuvirtide-resistant HIV-1 NL4-3 harboring gp41 (36G)N42T/N43K mutation infected in human MT2 cells assessed as inhibition of p24 antigen production after 4 days by ELISA; assay type: functional, organism-based; in short: as §3
[8] = test system: Human immunodeficiency virus 1; experiment: Antiviral activity against enfuvirtide-resistant HIV-1 NL4-3 harboring gp41 (36G)V38E/N42S mutation infected in human MT2 cells assessed as inhibition of p24 antigen production after 4 days by ELISA; assay type: functional, organism-based; in short: as §3
[9] = test system: Human immunodeficiency virus 1; experiment: Antiviral activity against enfuvirtide-resistant HIV-1 NL4-3 harboring gp41 (36G)V38A/N42D mutation infected in human MT2 cells assessed as inhibition of p24 antigen production after 4 days by ELISA; assay type: functional, organism-based; in short: as §3
[10] = test system: Human immunodeficiency virus 1; experiment: Antiviral activity against enfuvirtide-resistant HIV-1 NL4-3 harboring gp41 (36G)V38A/N42T mutation infected in human MT2 cells assessed as inhibition of p24 antigen production after 4 days by ELISA; assay type: functional, organism-based; in short: as §3
[11] = test system: Human immunodeficiency virus 1; experiment: as §1; in short: as §2
[12] = test system: Human immunodeficiency virus 1; experiment: Ratio of IC50 for enfuvirtide-resistant HIV-1 NL4-3 harboring gp41 (36G)N42T/N43K mutation to IC50 for enfuvirtide-sensitive HIV-1 NL4-3 harboring gp41 (36G)N42S mutation; assay type: functional
In short: (§4)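 MT-2 cells (1 × 10^4) were infected overnight in RPMI 1640 with 100 TCID50 of the NL4-3 (36G) N42S or mutant strain, with graded compound. Medium was then replaced without compound. On day 4, supernatant was lysed in 5% Triton X-100 and p24 measured by HIVIG-capture ELISA (A450, recombinant p24 standard). IC50 was taken from triplicates, and the ratio was mutant IC50 over N42S IC50.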

[13] = test system: Human immunodeficiency virus 1; experiment: Ratio of IC50 for enfuvirtide-resistant HIV-1 NL4-3 harboring gp41 (36G)V38A/N42T mutation to IC50 for enfuvirtide-sensitive HIV-1 NL4-3 harboring gp41 (36G)N42S mutation; assay type: functional; in short: as §4
[14] = test system: Human immunodeficiency virus 1; experiment: Ratio of IC50 for enfuvirtide-resistant HIV-1 NL4-3 harboring gp41 (36G)V38A mutation to IC50 for enfuvirtide-sensitive HIV-1 NL4-3 harboring gp41 (36G)N42S mutation; assay type: functional; in short: as §4
[15] = test system: Human immunodeficiency virus 1; experiment: Ratio of IC50 for enfuvirtide-resistant HIV-1 NL4-3 harboring gp41 (36G)V38E/N42S mutation to IC50 for enfuvirtide-sensitive HIV-1 NL4-3 harboring gp41 (36G)N42S mutation; assay type: functional; in short: as §4
[16] = test system: Human immunodeficiency virus 1; experiment: Ratio of IC50 for enfuvirtide-resistant HIV-1 NL4-3 harboring gp41 (36G)V38A/N42D mutation to IC50 for enfuvirtide-sensitive HIV-1 NL4-3 harboring gp41 (36G)N42S mutation; assay type: functional; in short: as §4

| Molecule | CC50 at 96 h [1] [µM] | IC50 [2] [µM] | EC50 [3] [µM] | selectivity ratio [4] | further results |
| --- | --- | --- | --- | --- | --- |
| Cc1cc(/C=C2\SC(=S)N(Cc3ccccc3)C2=O)c(C)n1-c1cccc(C(=O)O)c1 | 83.4 | 45.7 | 15.3 | 5.5 | – |
| COC(=O)c1cccc(CN2C(=O)/C(=C/c3cc(C)n(-c4ccc(O)c(C(=O)O)c4)c3C)SC2=S)c1 | 38.5 | 1.8 | 0.3 | 128 | IC50 [5]: 2.22 µM; IC50 [6]: 1.74 µM; IC50 [7]: 2.02 µM; IC50 [8]: 3.37 µM; IC50 [9]: 0.725 µM; IC50 [10]: 2.82 µM |
| Cc1cc(/C=C2\SC(=S)N(Cc3cccc(Br)c3)C2=O)c(C)n1-c1ccc(O)c(C(=O)O)c1 | 48.2 | 7.8 | 32.4 | 1.5 | – |
| Cc1ccc(C)n1-c1ccc(O)c(C(=O)O)c1 | – | 37.4 | 0.7 | 191 | – |
| Cc1cc(/C=C2\SC(=S)N(CCc3ccccc3)C2=O)c(C)n1-c1ccc(O)c(C(=O)O)c1 | 26 | 12.5 | 6.2 | 4.2 | – |
| COC(=O)c1ccc(CN2C(=O)/C(=C/c3cc(C)n(-c4ccc(O)c(C(=O)O)c4)c3C)SC2=S)cc1 | 36.9 | 1.8 | 1.5 | 24.6 | IC50 [5]: 2.01 µM; IC50 [6]: 4.85 µM; IC50 [7]: 2.3 µM; IC50 [8]: 2.75 µM; IC50 [9]: 2.2 µM; IC50 [10]: 1.67 µM |
| Cc1cc(/C=C2\SC(=S)N(Cc3ccc(C(F)(F)F)cc3)C2=O)c(C)n1-c1ccc(O)c(C(=O)O)c1 | 45.9 | 18.8 | 17.2 | 2.7 | – |
| COc1cccc(CN2C(=O)/C(=C/c3cc(C)n(-c4ccc(O)c(C(=O)O)c4)c3C)SC2=S)c1 | 102 | 2.1 | 23.5 | 4.4 | – |
| Cc1cc(/C=C2\SC(=S)N(Cc3ccccc3)C2=O)c(C)n1-c1ccc(Cl)c(C(=O)O)c1 | 68.3 | 34.3 | 19.1 | 3.6 | – |
| Cc1cc(/C=C2\SC(=S)N(c3ccccc3)C2=O)c(C)n1-c1ccc(O)c(C(=O)O)c1 | > 100 | – | 35.6 | > 2.8 | inhibition [11]: inactive |
| Cc1cc(/C=C2\SC(=S)N(Cc3ccc(C(=O)O)cc3)C2=O)c(C)n1-c1ccc(O)c(C(=O)O)c1 | 105 | 68 | 7.1 | 14.7 | – |
| Cc1cc(/C=C2\SC(=S)N(Cc3ccccc3Br)C2=O)c(C)n1-c1ccc(O)c(C(=O)O)c1 | 25.7 | – | 41.1 | 0.6 | – |
| Cc1cc(/C=C2\SC(=S)N(Cc3cccc(C(=O)O)c3)C2=O)c(C)n1-c1ccc(O)c(C(=O)O)c1 | > 100 | 20.8 | 12.1 | > 8.3 | – |
| Cc1cc(/C=C2\SC(=S)N(Cc3cccc(C(F)(F)F)c3)C2=O)c(C)n1-c1ccc(O)c(C(=O)O)c1 | 26.3 | 9.2 | 3.9 | 6.7 | – |
| enfuvirtide | – | – | – | – | Ratio IC50 [12]: >20; Ratio IC50 [13]: >20; Ratio IC50 [14]: >20; IC50 [5]: 0.077 µM; Ratio IC50 [15]: >20; IC50 [6]: > 2 µM; Ratio IC50 [16]: >20; IC50 [7]: > 2 µM; IC50 [8]: > 2 µM; IC50 [9]: 1.54 µM; IC50 [10]: 1.66 µM |
| COc1ccc(CN2C(=O)/C(=C/c3cc(C)n(-c4ccc(O)c(C(=O)O)c4)c3C)SC2=S)cc1 | 75.3 | 0.9 | 19.8 | 3.8 | – |
| Cc1cc(/C=C2\SC(=S)N(Cc3ccccc3)C2=O)c(C)n1-c1ccc(O)c(C(=O)O)c1 | 159 | 11.9 | 3.2 | 50.2 | – |
| Cc1cc(/C=C2\SC(=S)N(Cc3ccc(C(C)(C)C)cc3)C2=O)c(C)n1-c1ccc(O)c(C(=O)O)c1 | 55.2 | 2.6 | 0.9 | 61.3 | IC50 [5]: 0.473 µM; IC50 [6]: 4.25 µM; IC50 [7]: 1.96 µM; IC50 [8]: 2.67 µM; IC50 [9]: 2.02 µM; IC50 [10]: 1.78 µM |
| Cc1cc(/C=C2\SC(=S)N(Cc3ccccc3C(F)(F)F)C2=O)c(C)n1-c1ccc(O)c(C(=O)O)c1 | 28.8 | 22.6 | 29.1 | 1 | – |
| Cc1cc(/C=C2\SC(=S)N(Cc3ccc(Br)cc3)C2=O)c(C)n1-c1ccc(O)c(C(=O)O)c1 | 94.4 | 10.3 | 42.7 | 2.2 | – |
